Assay results taken from ChEMBL document CHEMBL4428023, “1,4-Dihydropyridines Active on the SIRT1/AMPK Pathway Ameliorate Skin Repair and Mitochondrial Function and Exhibit Inhibition of Proliferation in Cancer Cells” (J Med Chem, 2016).
The source made the active and inactive calls. The calls are words filed in the database; no cut-off is given here.

How the values were obtained:
[1] = target: T1, NAD-dependent protein deacetylase sirtuin-1 (Homo sapiens) (UniProt Q96EB6); experiment: Activation of full-length GST-tagged recombinant human SIRT1 assessed as enzyme activity obtained with subtraction of intrinsic fluorescence using p53-based untagged peptide as substrate at 50 uM after 30 mins by SIRTainty assay
T1 sequence (whole entry): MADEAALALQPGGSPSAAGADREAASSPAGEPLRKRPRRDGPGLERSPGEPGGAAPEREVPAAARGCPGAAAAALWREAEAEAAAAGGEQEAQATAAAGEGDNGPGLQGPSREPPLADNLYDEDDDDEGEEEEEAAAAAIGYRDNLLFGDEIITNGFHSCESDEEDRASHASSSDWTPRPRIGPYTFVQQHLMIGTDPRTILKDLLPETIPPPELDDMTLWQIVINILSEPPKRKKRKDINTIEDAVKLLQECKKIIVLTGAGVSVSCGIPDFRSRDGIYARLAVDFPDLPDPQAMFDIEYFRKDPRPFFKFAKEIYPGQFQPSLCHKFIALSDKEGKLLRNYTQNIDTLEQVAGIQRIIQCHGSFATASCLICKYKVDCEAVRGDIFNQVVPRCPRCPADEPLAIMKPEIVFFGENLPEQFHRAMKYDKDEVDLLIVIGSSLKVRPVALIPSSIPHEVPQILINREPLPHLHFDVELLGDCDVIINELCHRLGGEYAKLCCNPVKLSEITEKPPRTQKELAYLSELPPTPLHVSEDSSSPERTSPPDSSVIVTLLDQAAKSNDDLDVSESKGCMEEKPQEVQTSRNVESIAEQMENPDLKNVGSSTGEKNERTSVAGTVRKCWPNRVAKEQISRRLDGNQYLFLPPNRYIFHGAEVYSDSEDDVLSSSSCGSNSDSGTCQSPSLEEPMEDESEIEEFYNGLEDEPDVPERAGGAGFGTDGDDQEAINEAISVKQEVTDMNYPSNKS

[2] = target: T1, NAD-dependent protein deacetylase sirtuin-1 (Homo sapiens); experiment: Activation of full-length GST-tagged recombinant human SIRT1 assessed as enzyme activity obtained without subtraction of intrinsic fluorescence using p53-based untagged peptide as substrate at 50 uM after 30 mins by SIRTainty assay
C2C12 [3] = experiment: Activation of AMPK/SIRT1 in mouse C2C12 cells assessed as increase in mitochondrial density at 30 uM after 16 hrs by Mitotracker Green staining-based confocal microscopy; format: cell-based
Procedure, shortened: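 Murine C2C12 myoblasts plated on coverslips and grown overnight at 37 °C, 5% CO2. Then switched to serum-free HBSS, pH 7.4, and treated 16 h at 30 µM, alone or with 5 µM compound C or EX-527. Mitotracker Green (200 nM final) added for the last 30 min. Cells fixed in 4% paraformaldehyde, permeabilized and imaged by confocal microscopy, with settings fixed on untreated cells. Plate fluorescence also quantified.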

HaCaT [4] = experiment: Activation of AMPK/SIRT1 in human HaCaT cells assessed as nitric oxide production up to 50 uM incubated for 1 hr by DAF-2D staining-based fluorescence assay; format: cell-based
Procedure, shortened: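 HaCaT keratinocytes in DMEM with 10% FBS; treated 1 h (dose-response at 5, 25, 50 µM; screen at 1 µM), DMSO solvent control. 5 µM DAF-2D added to the medium; cells washed, trypsinized and analysed by flow cytometry. Read-out is % DAF-positive cells relative to DMSO.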

[5] = Antagonist activity at calcium channel in guinea pig smooth muscle assessed as inhibition of calcium-induced contraction in K+-depolarized aortic strips; settings: Cavia porcellus
HaCaT [6] = experiment: Activation of AMPK/SIRT1 in human HaCaT cells assessed as nitric oxide production at 10 uM incubated for 1 hr in presence of EX-527 by DAF-2D staining-based fluorescence assay; format: cell-based
Procedure, shortened: (§1)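 HaCaT cells in DMEM with 10% FBS. DHP (10 µM) given for 1 h alone or together with 10 µM AMPK inhibitor compound C or 10 µM SIRT1 inhibitor EX-527. Intracellular NO read by flow cytometry after loading with 5 µM DAF-2D in medium (ex 485/em 538 nm). Expressed as % DAF-positive cells versus DMSO.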

HaCaT [7] = experiment: Activation of AMPK/SIRT1 in human HaCaT cells assessed as nitric oxide production at 1 uM incubated for 1 hr by DAF-2D staining-based fluorescence assay; format: cell-based
Procedure, shortened: (§2)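 HaCaT keratinocytes grown in DMEM with 10% FBS and antibiotics. Cells treated 1 h (single-point 1 µM; dose-response at 5, 25, 50 µM). 5 µM DAF-2D added to complete medium. Cells then washed in PBS, trypsinized and analysed by flow cytometry for DAF fluorescence (ex 485/em 538 nm). Read-out is % DAF-positive cells relative to DMSO control.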

C2C12 [8] = experiment: Activation of AMPK/SIRT1 in mouse C2C12 cells assessed as increase in mitochondrial density at 30 uM after 16 hrs by Mitotracker Green staining-based confocal microscopy in presence of compound C; format: cell-based
Procedure, shortened: (§3)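 C2C12 myoblasts plated overnight, then in serum-free HBSS pH 7.4 and treated 16 h at 30 µM, alone or with 5 µM inhibitor (EX-527 or compound C). Mitotracker Green at 200 nM final was added for the last 30 min. Cells were fixed in 4% paraformaldehyde, permeabilized with Triton X-100 and imaged by confocal microscopy with fixed settings. Alternatively, mitochondrial fluorescence was quantified in plates.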

C2C12 [9] = experiment: Activation of AMPK/SIRT1 in mouse C2C12 cells assessed as increase in mitochondrial density at 30 uM after 16 hrs by Mitotracker Green staining-based confocal microscopy in presence of EX-527; format: cell-based
Procedure, shortened: as §3

Mus musculus [10] = experiment: Wound healing activity in CD1 mouse assessed as decrease in epithelial gap at 1 uM administered topically on wound everyday for 14 days by biopsy punch assay; format: functional, organism-based
Procedure, shortened: (§4)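 Male CD1 mice, 8 weeks old, anaesthetized i.p. with medetomidine 1 mg/kg plus ketamine 75 mg/kg, then biopsy-punch wounded. Compound (1 µM) in 20 µL saline applied directly to the wound daily for 14 days; solvent-treated group as control. Epithelial gap and % wound closure followed over time.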

Cavia porcellus [11] = species on record: Cavia porcellus; experiment: Antagonist activity at calcium channel in guinea pig smooth muscle assessed as inhibition of calcium-induced contraction in K+-depolarized aortic strips at 50 uM
Procedure, shortened: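 Guinea-pig isolated aortic strips depolarized with 80 mM K+; read-out is percent inhibition of calcium-induced contraction.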

[12] = target: T1, NAD-dependent protein deacetylase sirtuin-1 (Homo sapiens); experiment: Activation of SIRT1 in human HaCaT cells assessed as H4K16 deacetylation at 1 uM after 1 hr by Western blotting method; format: cell-based
Procedure, shortened: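 HaCaT cells treated 1 h at 1 µM, DMSO as solvent control. Cells lysed in Laemmli buffer and immunoblotted for acetyl-H4K16 (1:1000), with total histone H4 as loading control. Bands quantified by densitometry. At least three independent experiments.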

HaCaT [13] = experiment: Activation of AMPK/SIRT1 in human HaCaT cells assessed as nitric oxide production incubated for 1 hr by DAF-2D staining-based fluorescence assay; format: cell-based
Procedure, shortened: as §2

Cavia porcellus [14] = species on record: Cavia porcellus; experiment: Potency index, ratio of potency for test compound to potency for nifedipine for inhibition of calcium channel in guinea pig ileum longitudinal smooth muscle assessed as inhibition of calcium-induced contraction; format: tissue-based
[15] = target: T1, NAD-dependent protein deacetylase sirtuin-1 (Homo sapiens); experiment: Activation of SIRT1 in […] at 1 uM by fluorimetric assay; format: cell-free; settings: HaCaT, TDE = time-dependent effect
Mus musculus [16] = experiment: Wound healing activity in CD1 mouse assessed as increased wound closure at 1 uM administered topically on wound everyday for 14 days by biopsy punch assay; format: functional, organism-based
Procedure, shortened: as §4

HaCaT [17] = experiment: Activation of AMPK/SIRT1 in human HaCaT cells assessed as nitric oxide production at 10 uM incubated for 1 hr in presence of compound C by DAF-2D staining-based fluorescence assay; format: cell-based
Procedure, shortened: as §1

[18] = target: 3',5'-cyclic-AMP phosphodiesterase 4D (Homo sapiens) (UniProt Q08499); experiment: Inhibition of recombinant human PDE4D assessed as phosphate release using cAMP as substrate at 50 uM after 60 mins by malachite green assay
Procedure, shortened: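 Recombinant human PDE4D (20 mU) in 10 mM Tris-HCl pH 7.4 with cAMP substrate. Compounds at 50 µM in DMSO; rolipram 10 µM as positive control. Incubated 60 min at 37 °C, then phosphate release measured by malachite green absorbance at 620 nm. Mean of three determinations.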

HT-29 = experiment: Antiproliferative activity against human HT-29 cells assessed as cell viability after 72 hrs by MTT assay; format: functional, cell-based; settings: HT-29, 72 h
Procedure, shortened: (§5)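 Cells grown in RPMI with 10% fetal calf serum and penicillin, seeded in sextuplicate at 3 × 10^3 cells/well. After 24 h, cells were exposed 72 h to 5–200 µM. Viability was measured by MTT and expressed as treated/untreated × 100. IC50 was calculated from three independent experiments, reported as mean ± SD.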

M14 = experiment: Antiproliferative activity against human M14 cells assessed as cell viability after 72 hrs by MTT assay; format: functional, cell-based; settings: M14, 72 h
Procedure, shortened: as §5

HEY = experiment: Antiproliferative activity against human HEY cells assessed as cell viability after 72 hrs by MTT assay; format: functional, cell-based
Procedure, shortened: as §5

Caov-3 cell line = experiment: Antiproliferative activity against human Caov3 cells assessed as cell viability after 72 hrs by MTT assay; format: functional, cell-based; settings: Caov-3, 72 h
Procedure, shortened: as §5

[19] = Antiproliferative activity against human SAN cells assessed as cell viability after 72 hrs by MTT assay; format: functional, cell-based
Procedure, shortened: as §5

[20] = target: T1, NAD-dependent protein deacetylase sirtuin-1 (Homo sapiens); experiment: Activation of SIRT1 in human NCI-H1299 cells assessed as deacetylation of acetyl-H4K16 after 48 hrs by Western blotting method; format: cell-based
Procedure, shortened: (§6)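 M14 melanoma and H1299 lung cancer cells treated 48 h at 5, 10 and 20 µM. Total protein extracts immunoblotted for acetyl-H4K16, with β-actin as loading control. Detection by HRP secondary antibodies and enhanced chemiluminescence. Bands quantified by densitometry.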

[21] = target: T1, NAD-dependent protein deacetylase sirtuin-1 (Homo sapiens); experiment: Activation of SIRT1 in human M14 cells assessed as deacetylation of acetyl-H4K16 after 48 hrs by Western blotting method; format: cell-based
Procedure, shortened: as §6

NCI-H1299 = experiment: Antiproliferative activity against human NCI-H1299 cells assessed as cell viability after 72 hrs by MTT assay; format: functional, cell-based; settings: NCI-H1299, 72 h
Procedure, shortened: as §5

A549 = experiment: Antiproliferative activity against human A549 cells assessed as cell viability after 72 hrs by MTT assay; format: functional, cell-based; settings: A549, 72 h
Procedure, shortened: as §5

A2780 = experiment: Antiproliferative activity against human A2780 cells assessed as cell viability after 72 hrs by MTT assay; format: functional, cell-based; settings: A2780, 72 h
Procedure, shortened: as §5

SK-OV-3 = experiment: Antiproliferative activity against human SKOV3 cells assessed as cell viability after 72 hrs by MTT assay; format: functional, cell-based; settings: SK-OV-3, 72 h
Procedure, shortened: as §5

LoVo = experiment: Antiproliferative activity against human LoVo cells assessed as cell viability after 72 hrs by MTT assay; format: functional, cell-based
Procedure, shortened: as §5

[22] = target: T1, NAD-dependent protein deacetylase sirtuin-1 (Homo sapiens); settings: HaCaT, 1 uM

3',5'-cyclic-AMP phosphodiesterase 4D (Homo sapiens), sequence (Q08499 whole entry): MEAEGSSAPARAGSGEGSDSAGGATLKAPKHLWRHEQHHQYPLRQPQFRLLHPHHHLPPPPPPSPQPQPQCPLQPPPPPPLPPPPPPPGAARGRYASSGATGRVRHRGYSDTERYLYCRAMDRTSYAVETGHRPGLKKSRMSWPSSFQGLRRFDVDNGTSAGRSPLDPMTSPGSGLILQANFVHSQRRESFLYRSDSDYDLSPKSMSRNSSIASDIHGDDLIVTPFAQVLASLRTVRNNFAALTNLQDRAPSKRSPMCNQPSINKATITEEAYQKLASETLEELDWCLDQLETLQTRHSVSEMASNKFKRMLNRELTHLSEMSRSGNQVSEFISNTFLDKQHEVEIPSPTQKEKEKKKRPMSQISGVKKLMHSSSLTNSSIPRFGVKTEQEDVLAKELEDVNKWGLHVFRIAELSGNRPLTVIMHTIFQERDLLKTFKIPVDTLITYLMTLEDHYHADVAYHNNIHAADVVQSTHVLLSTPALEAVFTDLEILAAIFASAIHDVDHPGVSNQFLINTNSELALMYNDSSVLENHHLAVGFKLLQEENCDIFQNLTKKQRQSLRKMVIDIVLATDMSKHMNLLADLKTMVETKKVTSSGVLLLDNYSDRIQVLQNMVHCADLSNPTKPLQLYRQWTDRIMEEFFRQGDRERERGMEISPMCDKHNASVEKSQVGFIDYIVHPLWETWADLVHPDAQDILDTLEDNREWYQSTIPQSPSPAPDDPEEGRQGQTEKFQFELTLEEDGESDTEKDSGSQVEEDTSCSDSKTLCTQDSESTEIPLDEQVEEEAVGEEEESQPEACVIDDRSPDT

Compound: O=C(O)C1=CN(Cc2ccccc2)C=C(C(=O)O)C1c1ccco1
- Activity [1]: 41%
- Activity [2]: 41%
- Activity (C2C12 [3]): inactive

Compound: COC(=O)C1=C(C)NC(C)=C(C(=O)OC)C1c1ccccc1[N+](=O)[O-] [NIFEDIPINE]
- Activity (HaCaT [4]): inactive
- IC50 [5]: 0.009 µM

Compound: CCOC(=O)C1=CN(Cc2ccccc2)C=C(C(=O)OCC)C1c1ccsc1
- Activity [1]: 126%
- Activity (HaCaT [6]): inactive
- Activity (HaCaT [7]): Active
- Activity (C2C12 [8]): inactive
- Activity [2]: 404%
- Activity (C2C12 [9]): inactive
- Activity (Mus musculus [10]): Active
- inhibition (Cavia porcellus [11]): 13%
- Activity [12]: Active
- Activity (HaCaT [13]): Dose-dependent effect
- Ratio (Cavia porcellus [14]): 266
- Activity (C2C12 [3]): Active
- Activity [15]: Tde
- Activity (Mus musculus [16]): Active
- Activity (HaCaT [17]): inactive
- inhibition [18]: inactive

Compound: CCOC(=O)C1=CN(Cc2ccccc2)C=C(C(=O)OCC)C1c1ccc(CN2CCN(C)CC2)cc1
- Activity [1]: 68%
- Activity (HaCaT [6]): inactive
- Activity (HaCaT [7]): Active
- IC50 (HT-29): 11 µM
- Activity [2]: 152%
- IC50 (M14): 8 µM
- IC50 (HEY): 15 µM
- IC50 (Caov-3 cell line): 24 µM
- IC50 [19]: 16 µM
- Activity [20]: Dose-dependent effect
- Activity [21]: Dose-dependent effect
- Activity (HaCaT [17]): inactive
- IC50 (NCI-H1299): 24 µM
- IC50 (A549): 20 µM
- IC50 (A2780): 10 µM
- IC50 (SK-OV-3): 35 µM
- IC50 (LoVo): 15 µM

Compound: CC(NC(=O)c1ccccc1/N=C/c1c(O)ccc2ccccc12)c1ccccc1 (centres undefined)
- inhibition [22]: Active
